Screening data deposited in PubChem by Sanford-Burnham Center for Chemical Genomics.
Sampled rows, rich in hits. Any-hit rate of the full collection: about 1.2%.
HKDC1 inh: blocks human hexokinase HKDC1 activity. recombinant HKDC1, G6PDH/diaphorase resazurin coupled fluorescence. Q2TB90. inhibition, % at 20 µM. 340,000 tested, 0.16% active. AID 493160;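 active = inhibition above about 35% when tested at 20 µM, limit read from the data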;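 note: plate controls were DMSO wells with enzyme for no effect and DMSO wells lacking enzyme for full effect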
Target sequence (Q2TB90 whole entry, looked up): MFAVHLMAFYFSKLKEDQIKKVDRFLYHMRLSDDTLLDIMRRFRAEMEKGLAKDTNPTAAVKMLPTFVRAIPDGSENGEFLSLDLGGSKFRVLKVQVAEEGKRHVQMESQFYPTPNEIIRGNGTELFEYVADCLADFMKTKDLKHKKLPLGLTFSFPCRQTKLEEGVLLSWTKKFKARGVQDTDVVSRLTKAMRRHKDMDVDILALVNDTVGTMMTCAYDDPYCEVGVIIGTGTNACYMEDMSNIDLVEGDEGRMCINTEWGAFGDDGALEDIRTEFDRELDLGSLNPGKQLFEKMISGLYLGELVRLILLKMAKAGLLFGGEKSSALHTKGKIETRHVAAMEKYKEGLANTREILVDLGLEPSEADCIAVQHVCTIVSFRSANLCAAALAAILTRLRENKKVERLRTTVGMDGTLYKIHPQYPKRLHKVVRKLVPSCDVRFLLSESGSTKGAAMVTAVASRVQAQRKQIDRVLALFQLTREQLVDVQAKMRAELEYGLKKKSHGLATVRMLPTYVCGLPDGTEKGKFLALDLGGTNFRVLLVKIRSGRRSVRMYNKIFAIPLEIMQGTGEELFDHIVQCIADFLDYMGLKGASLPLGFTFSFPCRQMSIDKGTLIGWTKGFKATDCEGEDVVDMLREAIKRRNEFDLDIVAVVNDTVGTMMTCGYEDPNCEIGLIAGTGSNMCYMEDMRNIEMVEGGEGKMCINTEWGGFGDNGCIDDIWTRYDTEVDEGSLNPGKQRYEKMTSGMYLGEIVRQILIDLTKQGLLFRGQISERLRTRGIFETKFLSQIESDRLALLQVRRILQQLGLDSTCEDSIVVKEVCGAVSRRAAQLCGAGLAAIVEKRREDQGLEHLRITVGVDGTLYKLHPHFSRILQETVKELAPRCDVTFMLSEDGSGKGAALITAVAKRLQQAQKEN
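Material – in-house recombinant HK5 (HKDC1) enzyme · Quantity – HKDC1 at 5 µg/mL · Buffer or medium – pH 8.0 Tris buffer with 10 mM MgCl2 · Reagent – glucose with 1 mM ATP · Dosing – single 20 µM dose · Times – reaction time 90 min, room temperature, protected from light · Technique – resorufin fluorescence at 613 nm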
G6PDH counter: counter-screen for G6PDH assay hits: L. mesenteroides G6PDH inhibition; Purified L. mesenteroides G6PDH, diaphorase/resazurin coupled fluorescence, 45 min; inhibition, % at 5 µM; 200,000 tested, 0.12% active; in the data active = inhibition above about 50%
PfG6PD inh: PfG6PD (Plasmodium falciparum) enzyme inhibition; PfGluPho enzyme, NADPH resazurin-diaphorase fluorescence; inhibition, % at 20 µM; 350,000 tested, 0.78% active; AID 504690;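 active = inhibition reaching at least a set limit at 20 µM in the primary screen, cut at about 59% in these data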;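 note: 0% = DMSO wells with substrate and 100% = DMSO wells lacking glucose-6-phosphate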
Diaph inh CS: counter-screen for diaphorase-based assays: diaphorase inhibitors and chemical oxidizers | diaphorase resazurin-to-resorufin fluorescence, NADH, 16 min; bacterial (C. kluyveri) enzyme, not human | inhibition, % at 20 µM | 190,000 tested, 0.69% active | AID 1217;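 active = primary screen inhibition at 20 µM above a set limit, cut at about 50% in these data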;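 note: plate controls were DMSO with full reaction for no effect and wells lacking NADH for full effect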
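System: Diaphorase enzyme from Clostridium kluyveri | Amount: Enzyme working solution with 0.14 U/mL diaphorase | Benchmarks: No-NADH positive control and DMSO neutral control | Signal: Fluorescence of resorufin formed from resazurin, Ex 544/Em 590 nm | Schedule: 16-min room-temperature incubation before reading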
PfGluPho conf: PfG6PD inhibition, single-dose confirmed. shares compounds with PfG6PD inh. recombinant PfGluPho, NADPH-diaphorase-resazurin fluorescence. inhibition, % at 20 µM. 2,400 tested, 34% active;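 active = inhibition of at least 50% at 20 µM in any single replicate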;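 note: 0% = DMSO with substrate and 100% = DMSO lacking glucose-6-phosphate substrate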
Diaph ctr 10uM: inhibits diaphorase or oxidizes, flagging false PfG6PD hits; inhibition, % at 20 µM; AID 504862; diaphorase-coupled resazurin reduction, fluorescence, NADPH 10 uM; shares compounds with PfG6PD inh; 820 tested, 39% active;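 active = average inhibition reaching 50% or more with the compound at 20 µM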;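 note: resorufin red fluorescence formed as diaphorase reduces resazurin using NADPH; 0% = DMSO with enzyme and 100% = DMSO without enzyme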
Diaph ctr 30uM: inhibits diaphorase or oxidizes, flagging false PfG6PD hits; shares compounds with PfG6PD inh; Diaphorase/resazurin coupled assay, resorufin fluorescence, 30 uM NADPH; inhibition, % at 20 µM; 820 tested, 29% active; AID 504863;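 active = inhibition averaging 50% or more, tested at 20 µM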;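 note: 0% = DMSO with enzyme and 100% = DMSO wells lacking diaphorase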
* hit, by the source's call; . = not tested or not shown.

SMILES	HKDC1 inh	G6PDH counter	PfG6PD inh	Diaph inh CS	PfGluPho conf	others
Cc1cccn2c(=O)c3cc(C(=O)NC4CCCCC4)c(=N)n(Cc4ccccc4)c3nc12	-3.2	.	69.7*	.	-1.3
Cc1ccc(-n2c(C)cc(/C=N/NC(=O)CC3(C)OCCO3)c2C)c(C)c1	5.5	3.8	8.3	9.9	.
COc1cc(NCc2ccccc2O)c2ncccc2c1	12.1	.	64.6*	.	55.7*	Diaph ctr 10uM=-1.9;Diaph ctr 30uM=-7.3
CN(CCO)c1ccc(C=NNc2ccc([N+](=O)[O-])cc2S(=O)(=O)Nc2ccccc2C(=O)O)cc1	8.9	.	-17.2	.	.
CCOc1ccc2nc(N3CCCC(C(=O)NCCCN4CC(C)CC(C)C4)C3)sc2c1 (centres undefined)	4.0	.	2.7	.	.
CCCCC(=O)Nc1sc(C(=O)N(CC)CC)c(C)c1C(=O)OC	-13.1	10.3	69.5*	12.2	29.5
CCOc1ccc2c(c1)n([O-])c1c([n+]2=O)CCCC1	7.4	9.1	98.6*	41.8	3.9
Cc1cccc(N(CC(=O)NCCc2ccccc2)C(=O)c2csnn2)c1	-2.8	.	3.6	.	.
Clc1cccc2c3c([nH]c12)CCNC3	-4.3	.	6.5	.	.
CCOC(=O)C1CCN(C(=O)Nc2ccc3oc(C)nc3c2)CC1	-8.8	2.3	17.4	15.0	.
Cc1ccc(Nc2n[nH]c(=S)s2)cc1	.	.	44.2	.	.
Cc1c(Cl)cccc1N=Cc1ccc([N+](=O)[O-])s1	3.1	4.5	77.4*	4.5	-5.2
CCCCCC(=O)NC(NC(=S)N1CCOCC1)C(Cl)(Cl)Cl (centres undefined)	-3.8	13.6	-6.0	0.2	.
CC(C)N1CCN(S(=O)(=O)c2ccccc2)c2ccccc21	4.5	.	95.3*	.	37.8
Nc1ncnc2c1ncn2[C@@H]1O[C@H](CNC(=O)[C@@H](N)CO)[C@@H](O)[C@H]1O	-2.8	.	12.3	.	.
Cc1ccsc1/C=N\NC(=O)CC(=O)NCc1ccccc1	8.0	5.8	86.2*	14.7	72.8*	Diaph ctr 10uM=60.8*;Diaph ctr 30uM=40.9
CN(C)S(=O)(=O)c1cccc(NC(=S)N/N=C/c2ccc(O)c(O)c2O)c1	32.0	.	79.7*	.	64.2*	Diaph ctr 10uM=58.8*;Diaph ctr 30uM=61.3*
CCOC(=O)c1ccc(NC(=O)NNS(=O)(=O)c2cc(OC)ccc2OC)cc1	-2.5	.	5.8	.	.
CC(C)OC(=O)CSc1nc(N2CCOCC2)c2c(c1C#N)CC(C)(C)OC2	2.3	.	-4.7	.	.
c1cc2c3c(cccc3c1)C(N1CCOCC1)=N2	4.2	.	25.5	.	.
COCCN(C(=O)COC(=O)c1ccccc1NCc1ccco1)c1c(N)n(Cc2ccccc2)c(=O)[nH]c1=O	-1.1	.	-5.0	.	.
Cc1cccn2c(=O)c3cc(C(=O)NC4CCCC4)c(=N)n(Cc4ccc(F)cc4)c3nc12	1.7	.	63.5*	.	-9.7
Cc1ccc(/C=C/C(=O)NCCc2ccccc2)o1	-1.2	.	75.1*	.	14.6
CCOC(=O)C(C)Sc1nc(N2CCOCC2)c2c(c1C#N)CC(C)(C)OC2 (centres undefined)	-1.3	.	4.8	.	.
COc1ccccc1NS(=O)(=O)c1cccc(C(=O)NCC(c2cccs2)N(C)C)c1 (centres undefined)	-7.7	.	-2.9	.	.
O=C(NCCc1ccccc1)C(=O)NC1CCCCC1	0.8	3.9	-0.9	7.8	.
Cc1noc(C)c1NC(=O)N(C)C[C@@H]1OCc2cn(nn2)CCCC(=O)N([C@H](C)CO)C[C@H]1C	.	.	-3.6	.	.
CC(O)c1nc2cc([N+](=O)[O-])ccc2n1Cc1ccccc1 (centres undefined)	3.7	.	-0.7	.	.
O=C(N=Nc1c(O)[nH]c2ccccc12)c1cc(-c2cccs2)[nH]n1	10.8	.	92.4*	.	38.6
Nc1ccccc1SSc1ccccc1N	-23.5	.	68.8*	.	44.1
